Assay outcomes deposited in PubChem by Broad Institute.
PGC1a acetyl inh – inhibitors of PGC1a acetylation signal, primary screen, cell-based, U2OS, AlphaScreen, inhibitor mode; inhibition, % at 15.6 µM; AlphaScreen anti-acetyl-lysine; with virally co-expressed GCN5 acetyltransferase; 350,000 compounds, 0.17% hits;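 active = every replicate shows inhibition of at least 40%; inconclusive = mean inhibition at least 40% but some replicate below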
ERAP1 HTS inh – human ERAP1 aminopeptidase inhibitors, primary screen, biochemical, single point, plate reader. recombinant ERAP1, Leu-AMC fluorescence, 60 min. inhibition, % at 10.7 µM. 340,000 compounds, 0.15% hits. AID 652197, 2013;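 active = mean replicate inhibition of at least 30%, or all replicates individually reaching that 30% level; inactive = mean below 30% and not every replicate reaching it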
FGF22 binding – binders of human FGF22 protein, primary screen, FGF22 synaptogenesis inhibitor project, biophysical, thermal shift, single point. Fibroblast growth factor 22 (Homo sapiens), Q9HCT0. recombinant FGF22 thermal shift, SYPRO orange fluorescence; percent of sucrose octasulfate shift, DMSO zero. activity (Tm shift, normalised), % at 9.99 µM. 340,000 compounds, 1.5% hits;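 active = mean Tm shift, scaled 0 neutral to 100 positive control, at about 1.3% or above, every replicate too, limit read from the data; inconclusive = no clear call, values can overlap the other calls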
Target sequence (Q9HCT0 whole entry, looked up): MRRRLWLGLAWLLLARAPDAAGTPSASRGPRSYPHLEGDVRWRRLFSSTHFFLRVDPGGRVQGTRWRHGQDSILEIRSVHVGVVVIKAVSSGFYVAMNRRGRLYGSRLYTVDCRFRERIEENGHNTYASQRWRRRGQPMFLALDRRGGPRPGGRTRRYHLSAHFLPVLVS
HIV Env fusion – inhibitors of HIV-1 Env-driven cell-cell fusion, primary screen, HeLa-JRFL effector, CEM21 target cells, luciferase; inhibition, % at 12.3 µM; 360,000 compounds, 1.1% hits; AID 651610, 2012;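 active = mean replicate inhibition score of at least 50 and every replicate individually at or above 50; inconclusive = only one of the two criteria met; inactive = mean below 50 and not all replicates reaching 50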
rRNA inh HTS – reduced GFP signal of wild-type E. coli, primary screen, bacterial rRNA inhibitor project, GFP/RFP fluorescence, OD600, single point; E. coli WT GFP vs humanized-ribosome RFP mutants, 24 h; active compounds read low; DMSO median 0, no signal -100; GFP signal change (wild-type ribosome), % (test concentration not listed); 350,000 compounds, 1.6% hits; AID 720706, 2013;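 active = significant combined selectivity score with lowered wild-type GFP, culture density cut under 30%, mutant RFP and density less affected; inactive = any of these conditions unmet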
Cneo AK release – Cryptococcus neoformans cell lysis inducers, primary screen, AK release luminescence, single concentration. 360,000 compounds, 0.2% hits. C. neoformans lysis, adenylate kinase release luminescence, 4 h; normalised: neutral wells 0, clomiphene wells 100. lysis activity, % at 15 µM;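 active = mean lysis activity across replicates of at least 80%, whatever share of replicates individually reach that level; inactive = mean lysis activity below 80%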
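Material – Cryptococcus neoformans yeast cells · Quantity – 5 × 10^6 yeast cells/mL · Buffer or medium – YPD medium · Compound – single dose · Timing – 4 h static compound exposure, 37 °C, read 1 h post-reagent · Signal – adenylate kinase release luminescence · Read-out basis – lysis from increased AK signal · Benchmarks – Clomiphene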
Numbers stand for hits; n = inactive; u = inconclusive; x = no result shown; ! = not active in a repeat; [ ] = another dose, or the depositor's remark. In the library only some 3.5% were active in any assay of this set; here they are far more common.

SMILES | PGC1a acetyl inh | ERAP1 HTS inh | FGF22 binding | HIV Env fusion | rRNA inh HTS | Cneo AK release
COc1ccc(Oc2nc(-c3ccccn3)ncc2OC)cc1 | x | n | n | n | -28 | x
[O-][N+]12CCN(CC1)c1ccccc12 | n | x | x | x | x | n
Cc1noc(C)c1NC(=O)Nc1ccc2c(c1)C(=O)N([C@H](C)CO)C[C@@H](C)[C@H](CN(C)S(=O)(=O)c1ccc(F)cc1)OCCCC[C@@H](C)O2 | n | n | x | n | n | n
O=C(Nc1ccccc1C(=O)O)c1cccc(NC(=O)c2ccco2)c1 | n | n | x | n | n | n
Cn1ccnc1Sc1ccccc1[N+](=O)[O-] | x | n | 43.3 | n | n | x
O=C(C[C@@H]1C[C@@H]2c3cc(NC(=O)NC4CCCC4)ccc3O[C@@H]2[C@@H](CO)O1)NCc1ccc2c(c1)OCO2 | n | n | n | n | n | n
CCCCNC(=O)C1(C)CCCCN1C(=O)c1cc(OC)ccc1Br (stereo unspecified) | n | n | n | n | n | n
CCOC(=O)N1CCN(C(=O)c2cc(Cl)c(Cl)cc2C(=O)O)CC1 | 84 | n | n | x | n | x
O=C(NNc1ccccc1)c1ccc(Cl)c(Cl)c1 | n | n | 43 | n | n | x
C[C@@]12C(=O)Nc3cc(F)ccc3C(=O)N1[C@H]1c3cc(Br)ccc3OC[C@@H]1[C@@H]2c1ccccc1 | n | n | n | n | n | n
COc1ccc(S(=O)(=O)CC(=O)Nc2ccccc2Cl)cc1 | n | n | 43.4 | n | n | n
COCCN(Cc1cn(C)nc1-c1ccccc1F)C(C)C | x | n | n | n | n | x
CCOc1cc(/C=N/NC(=O)c2cccnc2)cc(Br)c1OCC(N)=O | x | n | 43.7 | n | n | x
COc1ccc(CNCC(O)(c2ccccc2)c2ccccc2)cc1OC | n | n | 43 | n | n | x
CC(=O)Oc1cc2oc(=O)cc(C)c2cc1Cl | x | n | n | n | -26.2 | n
C=CCNC(=S)N/N=C/c1ccccc1OCCOc1ccccc1 | x | n | n | n | n | n
Cc1ccccc1Cn1cccc1/C=C1/C(=N)N2C=CSC2=NC1=O | x | x | x | x | x | n
CCOC(=O)c1ccc(NC(=O)CCc2nc(-c3ccc(Cl)cc3)no2)cc1 | n | x | x | 58.8 | x | n
Cc1ccc(-n2c(NN)nc3ccccc3c2=O)c(C)c1 | x | n | n | n | x | x
CCCCCCCCCCCCCCCCn1cc[n+](C)c1 | x | 79.1 | n | 127.7 | n | x
CCOC(=O)C1(CCCc2ccccc2)CCN(C(=O)[C@@H]2C[C@@H](C)NC(=S)N2)CC1 | n | n | 51.7 | n | n | n
Cc1cc(C)nc(NC(=O)c2ccc(C)o2)n1 | n | n | n | n | n | n
O=C(COc1ccc(-c2nnco2)cc1)Nc1ccc(C(F)(F)F)cc1 | x | n | n | 55 | n | x
COc1ccc(S(=O)(=O)N[C@@H]2C=C[C@@H](CC(=O)N3CCC(Cc4ccccc4)CC3)O[C@@H]2CO)cc1 | n | n | x | x | n | x
CCCCCOC(=O)C1=C(C)NC(=O)NC1c1ccc2c(c1)OCO2 (stereo unspecified) | n | n | n | n | n | n
SMILES | PGC1a acetyl inh | ERAP1 HTS inh | FGF22 binding | HIV Env fusion | rRNA inh HTS | Cneo AK release
O=C(CN1CCN(S(=O)(=O)N2CCOCC2)CC1)Nc1ccc(Cl)c(Cl)c1 | x | 122 | n | n | n | n
CCOC(=O)Nc1ccc2nc3n(c(=O)c2c1)CCCCC3 | n | n | n | n | n | x
O=C(Nc1cccc(F)c1)N[C@@H]1CC[C@@H](CCn2cc(Cc3ccccc3)nn2)O[C@H]1CO | n | n | n | n | n | n
O=C(NNC(=O)c1cc(-c2ccc(Br)cc2)nc2ccccc12)c1csc(N2CCOCC2)n1 | n | n | n | x | x | n
Cc1ccc(-c2noc(CCCC(=O)Nc3cccnc3)n2)cc1 | n | x | x | 63.5 | x | x
N#CCC(=O)c1ccccc1Oc1ccc(Cl)cc1 | x | n | 44 | n | n | x
COc1ccc(S(=O)(=O)Nc2cccc3c2O[C@H](CN(C)Cc2ccc(-c4ccccc4)cc2)[C@@H](C)CN([C@@H](C)CO)C3=O)cc1 | n | n | n | n | n | n
COC(=O)c1cc(C)sc1NC(=O)C1CC(=O)NN1Cc1ccccc1 (stereo unspecified) | x | n | x | n | -31.9 | x
Cn1c(=O)n(Cc2ccc(Cl)cc2)c(=O)c2c1nc1n2CCN1Cc1ccco1 | n | x | x | n | x | n
CC(NC(=S)NC(=O)c1ccccc1Br)c1ccccc1 (stereo unspecified) | n | n | n | n | n | n
CCn1ncc(C2=NOC(C(=O)Nc3cccnc3)C2)c1C (stereo unspecified) | n | x | x | n | x | n
O=C(COC(=O)C1CCN(C(=O)c2ccc(Cl)cc2)CC1)Nc1ccccc1F | x | n | n | n | -17 | n
O=C(COC(=O)/C=C/c1ccc(Cl)cc1)NCCC1=CCCCC1 | x | x | x | n | x | n
NC(=O)C1CCN(C(=O)CNC(=O)c2ccc(F)cc2)CC1 | x | n | 43.7 | n | n | x
OCCNCc1cc(Br)ccc1OCc1ccccc1Cl | x | x | x | n | x | x
O=[N+]([O-])c1ccc(NN=Cc2ccc(O)cc2O)nc1 | n | n | n | n | -22 | n
O=C1c2ccccc2S(=O)(=O)c2cc(N3CCC(C(=O)N4CCCCC4)CC3)ccc21 | x | n | n | n | -21 | x
